According to publication PMC7049346 (Haematologica, 2019):

Tests used:
PDE4C2 = PDE4C2 (Homo sapiens, UniProt Q08493); test: PDE enzyme inhibition, radiometric assay; type: biochemical
In short: (§1)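 Recombinant human PDE enzymes (33 in the panel) were incubated in vitro with increasing concentrations of the test compound. Enzyme activity was measured radiometrically and IC50 values derived.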

K562 cells = test: cGMP induction in K562 cells; type: cell-based, human; details: 6 h
In short: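 Actively growing K562 cells were treated for 6 h with increasing concentrations of the test compound or hydroxyurea. cGMP was measured by non-radioactive enzyme immunoassay using the acetylation protocol, and protein by BCA assay. Data are means±Standard Errors.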

mice = test: Classical fear conditioning model of learning and memory; type: in vivo; details: similar dose of both PDE9i
rodents = test: Fertility and fetal development in rodents; type: in vivo
PDE4D1 = PDE4D1 (Homo sapiens, UniProt Q08499); test: PDE enzyme inhibition, radiometric assay; type: biochemical
In short: as §1

PDE3A = PDE3A (Homo sapiens, UniProt Q14432); test: PDE enzyme inhibition, radiometric assay; type: biochemical
In short: as §1

PDE4A1 = PDE4A1 (Homo sapiens, UniProt P27815); test: PDE enzyme inhibition, radiometric assay; type: biochemical
In short: as §1

PDE8A1 = PDE8A1 (Homo sapiens, UniProt O60658); test: PDE enzyme inhibition, radiometric assay; type: biochemical
In short: as §1

PDE11A1 = PDE11A1 (Homo sapiens, UniProt Q9HCR9); test: PDE enzyme inhibition, radiometric assay; type: biochemical
In short: as §1

PDE1A3 = PDE1A3 (Homo sapiens, UniProt P54750); test: PDE enzyme inhibition, radiometric assay; type: biochemical
In short: as §1

PDE4D7 = PDE4D7 (Homo sapiens, UniProt Q08499); test: PDE enzyme inhibition, radiometric assay; type: biochemical
In short: as §1

PDE3A, sequence (Q14432 whole entry): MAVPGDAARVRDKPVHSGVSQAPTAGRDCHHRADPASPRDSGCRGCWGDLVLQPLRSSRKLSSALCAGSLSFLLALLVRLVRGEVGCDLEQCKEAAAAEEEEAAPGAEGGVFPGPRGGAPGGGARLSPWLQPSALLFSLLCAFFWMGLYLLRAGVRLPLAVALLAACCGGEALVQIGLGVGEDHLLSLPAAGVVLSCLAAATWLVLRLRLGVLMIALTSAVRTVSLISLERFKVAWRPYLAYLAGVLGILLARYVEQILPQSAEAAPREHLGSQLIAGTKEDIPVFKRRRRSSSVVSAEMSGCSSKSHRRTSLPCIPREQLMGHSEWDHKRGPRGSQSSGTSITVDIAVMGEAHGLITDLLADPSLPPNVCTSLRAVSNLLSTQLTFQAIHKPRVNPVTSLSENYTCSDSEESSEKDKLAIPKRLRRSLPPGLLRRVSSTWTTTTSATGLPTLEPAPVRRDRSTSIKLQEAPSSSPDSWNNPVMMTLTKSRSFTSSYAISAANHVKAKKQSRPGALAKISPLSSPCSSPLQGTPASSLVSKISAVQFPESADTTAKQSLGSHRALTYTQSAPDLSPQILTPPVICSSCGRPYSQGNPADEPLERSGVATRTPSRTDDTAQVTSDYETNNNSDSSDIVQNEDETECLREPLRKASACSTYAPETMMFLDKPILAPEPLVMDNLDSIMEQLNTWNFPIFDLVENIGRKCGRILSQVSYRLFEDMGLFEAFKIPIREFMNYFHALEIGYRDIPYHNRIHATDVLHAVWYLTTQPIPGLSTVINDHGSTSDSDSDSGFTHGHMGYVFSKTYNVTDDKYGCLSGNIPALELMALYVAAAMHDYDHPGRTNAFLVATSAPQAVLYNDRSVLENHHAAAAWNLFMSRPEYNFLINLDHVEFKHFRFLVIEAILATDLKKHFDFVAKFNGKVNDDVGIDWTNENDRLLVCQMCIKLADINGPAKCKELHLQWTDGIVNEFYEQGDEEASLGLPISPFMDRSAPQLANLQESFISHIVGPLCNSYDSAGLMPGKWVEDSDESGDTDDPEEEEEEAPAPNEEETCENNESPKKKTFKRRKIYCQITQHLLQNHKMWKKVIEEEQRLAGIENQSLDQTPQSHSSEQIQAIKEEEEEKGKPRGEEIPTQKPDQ
PDE4D7, sequence (Q08499 1-748 isoform Q08499-11): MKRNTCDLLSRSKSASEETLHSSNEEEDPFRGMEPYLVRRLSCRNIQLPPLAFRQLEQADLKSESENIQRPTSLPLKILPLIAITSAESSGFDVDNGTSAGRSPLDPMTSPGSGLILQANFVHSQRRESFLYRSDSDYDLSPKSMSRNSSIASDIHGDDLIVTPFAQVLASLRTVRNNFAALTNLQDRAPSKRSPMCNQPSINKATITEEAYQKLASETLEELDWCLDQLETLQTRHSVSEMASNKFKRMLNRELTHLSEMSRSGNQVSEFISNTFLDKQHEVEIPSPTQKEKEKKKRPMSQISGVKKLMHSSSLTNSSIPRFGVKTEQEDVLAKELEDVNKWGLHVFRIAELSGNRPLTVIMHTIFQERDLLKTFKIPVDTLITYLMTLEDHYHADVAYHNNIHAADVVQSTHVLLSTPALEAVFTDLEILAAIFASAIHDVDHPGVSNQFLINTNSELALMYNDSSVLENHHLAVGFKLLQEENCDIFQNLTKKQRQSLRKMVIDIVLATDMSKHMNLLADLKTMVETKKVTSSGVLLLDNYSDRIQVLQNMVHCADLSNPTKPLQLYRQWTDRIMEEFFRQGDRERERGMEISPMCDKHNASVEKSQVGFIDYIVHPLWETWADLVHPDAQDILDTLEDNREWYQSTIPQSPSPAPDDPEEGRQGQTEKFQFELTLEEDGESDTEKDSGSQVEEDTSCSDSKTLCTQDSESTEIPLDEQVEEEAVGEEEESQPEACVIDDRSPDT
PDE11A1, sequence (Q9HCR9 445-933): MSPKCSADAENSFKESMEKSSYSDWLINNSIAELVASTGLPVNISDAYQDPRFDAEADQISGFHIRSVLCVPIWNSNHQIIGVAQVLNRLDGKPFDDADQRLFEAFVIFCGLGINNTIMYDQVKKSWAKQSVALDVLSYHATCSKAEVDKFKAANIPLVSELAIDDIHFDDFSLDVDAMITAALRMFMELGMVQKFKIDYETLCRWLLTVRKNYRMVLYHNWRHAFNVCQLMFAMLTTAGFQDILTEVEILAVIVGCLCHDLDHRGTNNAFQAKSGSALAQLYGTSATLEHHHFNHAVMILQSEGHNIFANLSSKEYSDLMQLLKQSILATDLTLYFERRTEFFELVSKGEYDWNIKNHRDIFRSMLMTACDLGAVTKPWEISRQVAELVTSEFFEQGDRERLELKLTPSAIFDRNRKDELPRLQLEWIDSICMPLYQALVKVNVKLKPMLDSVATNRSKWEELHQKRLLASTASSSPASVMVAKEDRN
PDE4C2, sequence (Q08493 107-712): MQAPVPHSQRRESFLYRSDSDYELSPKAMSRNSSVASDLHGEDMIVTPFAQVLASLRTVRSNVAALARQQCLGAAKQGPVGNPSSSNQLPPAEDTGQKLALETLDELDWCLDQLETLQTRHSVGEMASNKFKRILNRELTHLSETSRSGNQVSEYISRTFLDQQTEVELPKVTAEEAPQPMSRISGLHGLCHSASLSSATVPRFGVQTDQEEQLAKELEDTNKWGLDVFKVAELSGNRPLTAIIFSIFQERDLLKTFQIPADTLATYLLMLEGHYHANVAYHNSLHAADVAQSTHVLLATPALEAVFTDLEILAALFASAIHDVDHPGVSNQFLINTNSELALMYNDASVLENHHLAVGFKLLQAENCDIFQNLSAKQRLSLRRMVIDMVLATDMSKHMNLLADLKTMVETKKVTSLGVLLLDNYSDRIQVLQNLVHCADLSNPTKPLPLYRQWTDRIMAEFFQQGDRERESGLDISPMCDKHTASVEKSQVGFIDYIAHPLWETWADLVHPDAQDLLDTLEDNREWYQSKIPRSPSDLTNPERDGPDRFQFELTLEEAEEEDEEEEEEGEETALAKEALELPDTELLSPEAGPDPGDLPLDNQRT
PDE8A1, sequence (O60658 whole entry): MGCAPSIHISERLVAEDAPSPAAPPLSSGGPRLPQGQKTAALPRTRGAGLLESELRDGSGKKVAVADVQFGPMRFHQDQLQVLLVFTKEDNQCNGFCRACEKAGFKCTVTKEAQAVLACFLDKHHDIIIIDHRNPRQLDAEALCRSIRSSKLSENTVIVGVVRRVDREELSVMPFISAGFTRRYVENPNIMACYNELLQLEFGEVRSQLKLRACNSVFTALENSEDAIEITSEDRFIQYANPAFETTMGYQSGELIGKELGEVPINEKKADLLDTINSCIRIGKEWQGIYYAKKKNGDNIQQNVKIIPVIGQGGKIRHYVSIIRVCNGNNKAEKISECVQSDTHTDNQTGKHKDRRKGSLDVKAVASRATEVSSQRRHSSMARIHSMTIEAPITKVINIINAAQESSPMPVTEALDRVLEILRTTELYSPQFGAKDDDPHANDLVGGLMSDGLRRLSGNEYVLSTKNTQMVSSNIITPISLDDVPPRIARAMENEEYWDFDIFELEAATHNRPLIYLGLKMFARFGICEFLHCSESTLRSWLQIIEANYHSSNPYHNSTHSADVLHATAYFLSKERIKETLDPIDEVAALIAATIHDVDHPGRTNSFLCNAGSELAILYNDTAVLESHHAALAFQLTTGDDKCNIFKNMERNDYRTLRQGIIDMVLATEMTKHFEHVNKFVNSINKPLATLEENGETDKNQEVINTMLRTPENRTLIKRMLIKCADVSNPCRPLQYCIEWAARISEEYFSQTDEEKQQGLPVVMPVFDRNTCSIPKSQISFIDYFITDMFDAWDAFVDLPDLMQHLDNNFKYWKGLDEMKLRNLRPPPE
PDE1A3, sequence (P54750 whole entry): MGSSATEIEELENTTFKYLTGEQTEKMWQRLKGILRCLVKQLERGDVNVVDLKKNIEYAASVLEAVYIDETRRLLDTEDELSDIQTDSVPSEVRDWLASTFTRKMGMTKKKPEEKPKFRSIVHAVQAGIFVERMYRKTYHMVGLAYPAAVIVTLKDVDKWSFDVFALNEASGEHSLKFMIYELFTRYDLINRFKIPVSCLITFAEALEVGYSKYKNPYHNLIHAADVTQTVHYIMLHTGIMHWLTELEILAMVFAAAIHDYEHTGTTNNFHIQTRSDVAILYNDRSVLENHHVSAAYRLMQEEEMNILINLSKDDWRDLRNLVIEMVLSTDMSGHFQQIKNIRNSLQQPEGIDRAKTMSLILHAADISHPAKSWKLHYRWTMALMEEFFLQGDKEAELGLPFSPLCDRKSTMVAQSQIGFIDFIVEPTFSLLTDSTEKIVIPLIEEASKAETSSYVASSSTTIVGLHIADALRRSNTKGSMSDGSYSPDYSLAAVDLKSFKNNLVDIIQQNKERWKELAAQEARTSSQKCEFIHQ
PDE4A1, sequence (P27815 1-647 isoform P27815-4): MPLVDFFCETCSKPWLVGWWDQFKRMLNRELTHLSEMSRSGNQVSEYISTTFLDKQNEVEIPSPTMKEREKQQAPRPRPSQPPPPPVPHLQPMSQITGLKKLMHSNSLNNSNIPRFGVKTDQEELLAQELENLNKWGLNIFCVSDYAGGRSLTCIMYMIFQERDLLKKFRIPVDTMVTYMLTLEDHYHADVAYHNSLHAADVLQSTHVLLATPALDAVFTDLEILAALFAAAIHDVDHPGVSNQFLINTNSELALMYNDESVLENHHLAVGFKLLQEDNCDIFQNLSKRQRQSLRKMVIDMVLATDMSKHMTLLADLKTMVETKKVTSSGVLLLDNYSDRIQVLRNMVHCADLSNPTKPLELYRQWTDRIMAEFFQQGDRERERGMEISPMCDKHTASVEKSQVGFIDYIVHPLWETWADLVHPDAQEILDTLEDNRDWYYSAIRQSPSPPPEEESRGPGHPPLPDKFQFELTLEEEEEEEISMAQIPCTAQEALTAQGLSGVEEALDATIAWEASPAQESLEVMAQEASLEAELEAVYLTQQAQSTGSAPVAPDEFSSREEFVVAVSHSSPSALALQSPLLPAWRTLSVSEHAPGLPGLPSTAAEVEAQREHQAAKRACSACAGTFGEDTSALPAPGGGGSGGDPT

IC50 (PDE4C2): > 100 µM
IC50 (PDE4D1): > 100 µM
IC50 (PDE3A): > 100 µM
IC50 (PDE4A1): > 100 µM
IC50 (PDE8A1): > 100 µM
IC50 (PDE11A1): > 100 µM
IC50 (PDE1A3): 88.4 µM
IC50 (PDE4D7): > 100 µM
Structure (SMILES): C[C@@H]1CN(Cc2ncccn2)C[C@H]1c1cn2c(C3CCOCC3)ncc2c(=O)[nH]1 [IMR-687]
cGMP induction (K562 cells): induced cGMP in a dosedependent manner
conditioned fear responses (mice): no effect
impact on fertility or fetal development (rodents): did not impact fertility or fetal development
